ChEMBL document CHEMBL5705890, “Antitumor activity of an allosteric inhibitor of centromere-associated protein-E” (Proc Natl Acad Sci U S A, 2010)

Experiments:
[1] = Anticancer activity against human C32TG cells assessed as cell growth inhibition measured after 72 hrs by DAPI staining based analysis; type: functional
Summary of the method: (§1)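 Cells were seeded, and DNA content at 24 h after seeding (T0) was read by imaging of fixed, DAPI-stained cells. Cells were then exposed to a range of drug concentrations for a further 72 h (T72) and DNA content was read again. T72 values were normalized to T0, and GI50 was taken from curve fits as the concentration giving 50% growth inhibition relative to T0 and Ymax.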

H4 = experiment: Anticancer activity against human H4 cells assessed as cell growth inhibition measured after 72 hrs by DAPI staining based analysis; type: functional
Summary of the method: (§2)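 Cells seeded, DAPI-stained DNA content of fixed cells read by imaging 24 h after seeding (T0), and again after a further 72 h exposure to a range of drug concentrations (T72). T72 values were normalized to T0. Curve fits gave the concentration producing 50% growth inhibition relative to T0 and Ymax (GI50).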

NCI-H157 = experiment: Anticancer activity against human NCI-H157 cells assessed as cell doubling measured for 72 hrs by DAPI staining based analysis; type: functional
HuP-T4 = experiment: Anticancer activity against human HuP-T4 cells assessed as cell growth inhibition measured after 72 hrs by DAPI staining based analysis; type: functional
SK-UT-1 = experiment: Anticancer activity against human SK-UT-1 cells assessed as cell growth inhibition measured after 72 hrs by DAPI staining based analysis; type: functional
CAL-27 = experiment: Anticancer activity against human CAL-27 cells assessed as cell growth inhibition measured after 72 hrs by DAPI staining based analysis; type: functional; summary of the method: as §1
SF-539 = experiment: Anticancer activity against human SF-539 cells assessed as cell growth inhibition measured after 72 hrs by DAPI staining based analysis; type: functional
SCC-15 = experiment: Anticancer activity against human SCC-15 cells assessed as cell doubling measured for 72 hrs by DAPI staining based analysis; type: functional
SK-MEL3 = experiment: Anticancer activity against human SK-MEL3 cells assessed as cell doubling measured for 72 hrs by DAPI staining based analysis; type: functional
BE(2)-C = experiment: Anticancer activity against human BE2C cells assessed as cell doubling measured for 72 hrs by DAPI staining based analysis; type: functional
[2] = Anticancer activity against human C4-1 cells assessed as cell growth inhibition measured after 72 hrs by DAPI staining based analysis; type: functional; summary of the method: as §1
SiHa = experiment: Anticancer activity against human SiHa cells assessed as cell growth inhibition measured after 72 hrs by DAPI staining based analysis; type: functional
DU-145 = experiment: Anticancer activity against human DU-145 cells assessed as cell growth inhibition measured after 72 hrs by DAPI staining based analysis; type: functional; summary of the method: as §2
COLO 205 [3] = experiment: Anticancer activity against human COLO 205 cells assessed as cell growth inhibition measured after 72 hrs by DAPI staining based analysis; type: functional; summary of the method: as §1
HCC70 = experiment: Anticancer activity against human HCC70 cells assessed as cell growth inhibition measured after 72 hrs by DAPI staining based analysis; type: functional
BV-173 = experiment: Anticancer activity against human BV-173 cells assessed as cell growth inhibition measured after 72 hrs by DAPI staining based analysis; type: functional; summary of the method: as §1
ACHN = experiment: Anticancer activity against human ACHN cells assessed as cell doubling measured for 72 hrs by DAPI staining based analysis; type: functional
NCI-H23 = experiment: Anticancer activity against human NCI-H23 cells assessed as cell growth inhibition measured after 72 hrs by DAPI staining based analysis; type: functional
MCF7 = experiment: Anticancer activity against human MCF7 cells assessed as cell growth inhibition measured after 72 hrs by DAPI staining based analysis; type: functional
[4] = target: Centromere-associated protein E (Homo sapiens, UniProt Q02224, I182L/K184T/T183A); experiment: Binding affinity to human CENP-E I182L/T183A/K184T mutant assessed as inhibition constant
Centromere-associated protein E, sequence (Q02224 whole entry I182L/T183A/K184T): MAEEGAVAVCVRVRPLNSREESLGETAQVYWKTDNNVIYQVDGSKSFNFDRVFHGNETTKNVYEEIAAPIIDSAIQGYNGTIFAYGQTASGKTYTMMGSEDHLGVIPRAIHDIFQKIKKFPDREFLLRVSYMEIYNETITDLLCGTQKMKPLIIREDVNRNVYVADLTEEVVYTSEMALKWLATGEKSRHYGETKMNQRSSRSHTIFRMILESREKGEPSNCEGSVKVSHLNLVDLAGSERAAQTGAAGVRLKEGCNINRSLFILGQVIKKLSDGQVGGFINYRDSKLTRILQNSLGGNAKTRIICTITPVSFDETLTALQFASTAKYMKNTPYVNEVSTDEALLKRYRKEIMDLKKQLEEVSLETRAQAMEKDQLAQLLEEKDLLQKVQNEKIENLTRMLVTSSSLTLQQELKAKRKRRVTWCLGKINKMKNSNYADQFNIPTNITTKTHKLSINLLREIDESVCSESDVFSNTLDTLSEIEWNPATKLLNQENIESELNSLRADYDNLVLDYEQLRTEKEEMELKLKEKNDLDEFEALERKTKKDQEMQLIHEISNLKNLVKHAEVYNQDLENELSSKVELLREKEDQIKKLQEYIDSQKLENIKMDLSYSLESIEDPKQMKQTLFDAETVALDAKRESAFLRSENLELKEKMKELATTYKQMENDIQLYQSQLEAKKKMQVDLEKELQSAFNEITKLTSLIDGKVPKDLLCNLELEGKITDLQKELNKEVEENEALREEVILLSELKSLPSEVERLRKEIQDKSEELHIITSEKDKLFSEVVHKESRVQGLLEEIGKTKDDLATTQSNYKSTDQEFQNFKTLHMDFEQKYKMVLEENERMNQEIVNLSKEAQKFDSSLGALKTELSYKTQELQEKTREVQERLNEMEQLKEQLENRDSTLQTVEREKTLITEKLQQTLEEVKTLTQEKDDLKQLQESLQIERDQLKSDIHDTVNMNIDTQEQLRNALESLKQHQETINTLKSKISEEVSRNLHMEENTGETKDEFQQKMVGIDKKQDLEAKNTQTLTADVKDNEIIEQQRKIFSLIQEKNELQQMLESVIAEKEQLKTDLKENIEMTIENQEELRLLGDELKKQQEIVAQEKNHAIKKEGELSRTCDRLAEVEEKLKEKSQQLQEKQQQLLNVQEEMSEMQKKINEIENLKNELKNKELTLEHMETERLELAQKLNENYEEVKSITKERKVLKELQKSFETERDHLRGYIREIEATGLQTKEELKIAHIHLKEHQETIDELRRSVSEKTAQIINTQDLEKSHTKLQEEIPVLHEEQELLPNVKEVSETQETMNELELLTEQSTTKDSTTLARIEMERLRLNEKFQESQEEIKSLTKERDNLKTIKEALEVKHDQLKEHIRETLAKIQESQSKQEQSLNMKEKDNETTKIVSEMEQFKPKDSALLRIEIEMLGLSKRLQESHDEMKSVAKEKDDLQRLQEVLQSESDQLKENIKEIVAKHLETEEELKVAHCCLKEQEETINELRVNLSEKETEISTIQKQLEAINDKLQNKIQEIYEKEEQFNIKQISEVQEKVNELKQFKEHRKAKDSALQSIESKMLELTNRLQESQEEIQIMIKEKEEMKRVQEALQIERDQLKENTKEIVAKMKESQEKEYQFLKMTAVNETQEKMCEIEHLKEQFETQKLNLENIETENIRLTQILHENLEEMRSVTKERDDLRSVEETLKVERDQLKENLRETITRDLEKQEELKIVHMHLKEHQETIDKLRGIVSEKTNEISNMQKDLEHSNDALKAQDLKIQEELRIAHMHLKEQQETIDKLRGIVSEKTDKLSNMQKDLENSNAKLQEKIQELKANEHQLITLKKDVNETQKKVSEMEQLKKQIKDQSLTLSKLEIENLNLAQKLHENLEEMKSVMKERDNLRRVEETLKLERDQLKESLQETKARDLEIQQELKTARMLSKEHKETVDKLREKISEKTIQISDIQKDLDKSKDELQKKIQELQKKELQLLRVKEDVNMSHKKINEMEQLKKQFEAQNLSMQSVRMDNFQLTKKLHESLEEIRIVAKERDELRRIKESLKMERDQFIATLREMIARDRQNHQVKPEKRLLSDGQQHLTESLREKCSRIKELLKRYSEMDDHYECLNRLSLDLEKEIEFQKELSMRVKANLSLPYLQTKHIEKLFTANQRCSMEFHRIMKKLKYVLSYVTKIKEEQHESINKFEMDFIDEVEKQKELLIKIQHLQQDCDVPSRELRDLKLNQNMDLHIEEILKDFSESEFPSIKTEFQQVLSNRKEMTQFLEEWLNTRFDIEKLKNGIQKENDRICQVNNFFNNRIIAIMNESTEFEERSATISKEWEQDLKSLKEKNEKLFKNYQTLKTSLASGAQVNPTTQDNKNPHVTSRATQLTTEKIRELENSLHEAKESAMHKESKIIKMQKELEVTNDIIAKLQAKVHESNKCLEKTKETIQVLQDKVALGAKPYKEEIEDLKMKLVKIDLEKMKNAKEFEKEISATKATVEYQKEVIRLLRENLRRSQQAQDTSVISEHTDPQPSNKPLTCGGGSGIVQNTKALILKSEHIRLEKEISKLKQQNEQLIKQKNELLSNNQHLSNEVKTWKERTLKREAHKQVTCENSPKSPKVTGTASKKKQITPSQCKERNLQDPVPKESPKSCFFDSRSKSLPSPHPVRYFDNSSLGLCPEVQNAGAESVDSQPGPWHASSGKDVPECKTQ

CHP-212 = experiment: Anticancer activity against human CHP-212 cells assessed as cell doubling measured for 72 hrs by DAPI staining based analysis; type: functional
U2OS = experiment: Anticancer activity against human U2OS cells assessed as cell growth inhibition measured after 72 hrs by DAPI staining based analysis; type: functional
HCT-8 [5] = experiment: Anticancer activity against human HCT-8 cells assessed as cell doubling measured for 72 hrs by DAPI staining based analysis; type: functional
MX1 [6] = experiment: Anticancer activity against human MX1 cells assessed as cell doubling measured for 72 hrs by DAPI staining based analysis; type: functional
SHP77 = experiment: Anticancer activity against human SHP77 cells assessed as cell growth inhibition measured after 72 hrs by DAPI staining based analysis; type: functional
Raji = experiment: Anticancer activity against human Raji cells assessed as cell growth inhibition measured after 72 hrs by DAPI staining based analysis; type: functional
COLO 205 [7] = experiment: Antitumor activity against human COLO 205 cells in xenograft model assessed as difference between median time to endpoint time of treated versus control group at 125 mg/kg; type: functional
NCI-H209 = experiment: Anticancer activity against human NCI-H209 cells assessed as cell doubling measured for 72 hrs by DAPI staining based analysis; type: functional
MDA-MB-435 = experiment: Anticancer activity against human MDA-MB-435 cells assessed as cell growth inhibition measured after 72 hrs by DAPI staining based analysis; type: functional
MX1 [8] = experiment: Anticancer activity against human MX1 cells assessed as cell growth inhibition measured after 72 hrs by DAPI staining based analysis; type: functional
MC-IXC = experiment: Anticancer activity against human MC-IXC cells assessed as cell doubling measured for 72 hrs by DAPI staining based analysis; type: functional
[9] = Anticancer activity against human SCC-13 cells assessed as cell doubling measured for 72 hrs by DAPI staining based analysis; type: functional
[10] = Anticancer activity against human TE 381.T cells assessed as cell doubling measured for 72 hrs by DAPI staining based analysis; type: functional
BC-3 = experiment: Anticancer activity against human BC-3 cells assessed as cell growth inhibition measured after 72 hrs by DAPI staining based analysis; type: functional
Summary of the method: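 Cells were seeded and, after 24 h, DNA content was read as T0. Cells were then exposed to varying drug concentrations for a further 72 h (T72). Fixed cells were DAPI-stained and DNA content measured by automated imaging. T72 values were normalized to T0. GI50 is the concentration giving 50% growth inhibition between T0 and Ymax, obtained by curve fitting.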

Y79 = experiment: Anticancer activity against human Y79 cells assessed as cell doubling measured for 72 hrs by DAPI staining based analysis; type: functional
NCI-H1299 = experiment: Antitumor activity against human NCI-H1299 cells in xenograft model assessed as tumor growth delay at 62.5 mg/kg relative to control; type: functional
HT-29 = experiment: Anticancer activity against human HT-29 cells assessed as cell growth inhibition measured after 72 hrs by DAPI staining based analysis; type: functional
HeLa = experiment: Anticancer activity against human HeLa cells assessed as cell growth inhibition measured after 72 hrs by DAPI staining based analysis; type: functional
G-401 = experiment: Anticancer activity against human G-401 cells assessed as cell growth inhibition measured after 72 hrs by DAPI staining based analysis; type: functional; summary of the method: as §2
HCT-8 [11] = experiment: Anticancer activity against human HCT-8 cells assessed as cell growth inhibition measured after 72 hrs by DAPI staining based analysis; type: functional
JEG-3 = experiment: Anticancer activity against human JEG-3 cells assessed as cell growth inhibition measured after 72 hrs by DAPI staining based analysis; type: functional

GI50 (SK-UT-1): 23 nM | GI50 (DU-145): 23 nM | GI50 (COLO 205 [3]): 25 nM | GI50 (NCI-H23): 27 nM | GI50 (MCF7): 29 nM | Ki [4]: 64 nM | GI50 (U2OS): 45 nM | GI50 (Raji): 41 nM | GI50 (MDA-MB-435): 30 nM | GI50 (HT-29): 14 nM | GI50 (HeLa): 20 nM | GI50 (HCT-8 [11]): 35 nM
Compound: CC(C)Oc1ccc(C(=O)N[C@H](CNC(=O)CN(C)C)Cc2ccc(-c3cn4cccc([C@H](C)O)c4n3)cc2)cc1Cl [GSK-923295A]
GI50 [1]: 28 nM | GI50 (H4): 31 nM | Activity (NCI-H157): 2.6 | GI50 (HuP-T4): 158 nM | GI50 (CAL-27): 47 nM | GI50 (SF-539): 28 nM | Activity (SCC-15): 2.38 | Activity (SK-MEL3): 1.11 | Activity (BE(2)-C): 2.28 | GI50 [2]: 42 nM | GI50 (SiHa): 29 nM | GI50 (HCC70): 24 nM | GI50 (BV-173): 56 nM | Activity (ACHN): 2.51 | Activity (CHP-212): 1.39 | Activity (HCT-8 [5]): 4.26 | Activity (MX1 [6]): 2.99 | GI50 (SHP77): 86 nM | Time (COLO 205 [7]): >74 days | Activity (NCI-H209): 1.12 | GI50 (MX1 [8]): 30 nM | Activity (MC-IXC): 2.67 | Activity [9]: 3.39 | Activity [10]: 1.92 | GI50 (BC-3): 88 nM | Activity (Y79): 4.11 | Activity (NCI-H1299): 15% | GI50 (G-401): 26 nM | GI50 (JEG-3): 25 nM
